Measurements reported in PMC6360136 (Investigational new drugs, 2018).

Tests used:
[1] = test system: VEGF-A secretion in PANC-1 and EC46 cells; assay: VEGF-A AlphaLISA; assay type: cell-based, human; settings: 12 h
[2] = Tissue distribution and pharmacokinetic study; assay type: in vivo; settings: single 1 mg/kg, NSG mice
Outline: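 Female NSG mice (4–10 weeks) received a single 1 mg/kg dose, either i.v. in 10% EtOH/5% Tween-80/85% saline or i.p. in DMSO; 3 mice per time point. Plasma and tissues were collected at 10 min and 1, 3, 8, 24 and 48 h. Tissues were homogenised in PBS, proteins precipitated in acetonitrile/methanol with harmine internal standard, and samples quantified by positive-ESI MRM LC-MS/MS against matrix calibration curves. PK parameters came from noncompartmental analysis.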

SMILES: CC[C@H](C)[C@@H]1C(=O)N2CCC[C@@H]2C(=O)O[C@H](C(C)(C)C)C[C@@H](C)C[C@@H](O)C(C)(C)C2=N[C@H](CCC(=O)N[C@@H](Cc3ccc(OC)cc3)C(=O)N(C)[C@@H](C)C(=O)N1C)CS2 [Apra S10, apratoxin S10]
- effect on VEGF-A secretion [1]: inhibited the secretion of VEGF-A at low nanomolar to subnanomolar concentrations
- AUC (area under the concentration-time curve to infinity) ([2]; Brain, IP): 3067 ng·h/mL
- AUCt (area under the concentration-time curve) ([2]; Brain, IP): 727 ng·h/mL
- CL/F (clearance) ([2]; Brain, IP): 5.43 mL/min/kg
- Cmax (peak concentration) ([2]; Brain, IP): 18 ng/mL
- Ke (elimination rate constant) ([2]; Brain, IP): 0.006 h⁻¹
- MRT (mean residence time) ([2]; Brain, IP): 170.68 h
- Tmax (time to peak concentration) ([2]; Brain, IP): 0.17 h
- Vz/F (volume of distribution) ([2]; Brain, IP): 55.015 L/kg
- t1/2 (half-life) ([2]; Brain, IP): 116.95 h
- AUC (area under the concentration-time curve to infinity) ([2]; Brain, IV): 2442 ng·h/mL
- AUCt (area under the concentration-time curve) ([2]; Brain, IV): 874 ng·h/mL
- CL/F (clearance) ([2]; Brain, IV): 6.82 mL/min/kg
- Cmax (peak concentration) ([2]; Brain, IV): 63 ng/mL
- Ke (elimination rate constant) ([2]; Brain, IV): 0.009 h⁻¹
- MRT (mean residence time) ([2]; Brain, IV): 110.88 h
- Tmax (time to peak concentration) ([2]; Brain, IV): 0.17 h
- Vz/F (volume of distribution) ([2]; Brain, IV): 46.571 L/kg
- t1/2 (half-life) ([2]; Brain, IV): 78.84 h
- AUC (area under the concentration-time curve to infinity) ([2]; Kidney, IP): 5559 ng·h/mL
- AUCt (area under the concentration-time curve) ([2]; Kidney, IP): 4508 ng·h/mL
- CL/F (clearance) ([2]; Kidney, IP): 3 mL/min/kg
- Cmax (peak concentration) ([2]; Kidney, IP): 403 ng/mL
- Ke (elimination rate constant) ([2]; Kidney, IP): 0.036 h⁻¹
- MRT (mean residence time) ([2]; Kidney, IP): 25.57 h
- Tmax (time to peak concentration) ([2]; Kidney, IP): 1.00 h
- Vz/F (volume of distribution) ([2]; Kidney, IP): 5.02 L/kg
- t1/2 (half-life) ([2]; Kidney, IP): 19.34 h
- AUC (area under the concentration-time curve to infinity) ([2]; Kidney, IV): 3345 ng·h/mL
- AUCt (area under the concentration-time curve) ([2]; Kidney, IV): 3285 ng·h/mL
- CL/F (clearance) ([2]; Kidney, IV): 4.98 mL/min/kg
- Cmax (peak concentration) ([2]; Kidney, IV): 753 ng/mL
- Ke (elimination rate constant) ([2]; Kidney, IV): 0.077 h⁻¹
- MRT (mean residence time) ([2]; Kidney, IV): 9.34 h
- Tmax (time to peak concentration) ([2]; Kidney, IV): 0.17 h
- Vz/F (volume of distribution) ([2]; Kidney, IV): 3.892 L/kg
- t1/2 (half-life) ([2]; Kidney, IV): 9.03 h
- AUC (area under the concentration-time curve to infinity) ([2]; Liver, IP): 7951 ng·h/mL
- AUCt (area under the concentration-time curve) ([2]; Liver, IP): 7485 ng·h/mL
- CL/F (clearance) ([2]; Liver, IP): 2.1 mL/min/kg
- Cmax (peak concentration) ([2]; Liver, IP): 945 ng/mL
- Ke (elimination rate constant) ([2]; Liver, IP): 0.067 h⁻¹
- MRT (mean residence time) ([2]; Liver, IP): 12.77 h
- Tmax (time to peak concentration) ([2]; Liver, IP): 0.17 h
- Vz/F (volume of distribution) ([2]; Liver, IP): 1.865 L/kg
- t1/2 (half-life) ([2]; Liver, IP): 10.28 h
- AUC (area under the concentration-time curve to infinity) ([2]; Liver, IV): 6560 ng·h/mL
- AUCt (area under the concentration-time curve) ([2]; Liver, IV): 6095 ng·h/mL
- CL/F (clearance) ([2]; Liver, IV): 2.53 mL/min/kg
- Cmax (peak concentration) ([2]; Liver, IV): 1127 ng/mL
- Ke (elimination rate constant) ([2]; Liver, IV): 0.056 h⁻¹
- MRT (mean residence time) ([2]; Liver, IV): 14.08 h
- Tmax (time to peak concentration) ([2]; Liver, IV): 0.17 h
- Vz/F (volume of distribution) ([2]; Liver, IV): 2.741 L/kg
- t1/2 (half-life) ([2]; Liver, IV): 12.46 h
- AUC (area under the concentration-time curve to infinity) ([2]; Lung, IP): 3310 ng·h/mL
- AUCt (area under the concentration-time curve) ([2]; Lung, IP): 2321 ng·h/mL
- CL/F (clearance) ([2]; Lung, IP): 5.03 mL/min/kg
- Cmax (peak concentration) ([2]; Lung, IP): 210 ng/mL
- Ke (elimination rate constant) ([2]; Lung, IP): 0.023 h⁻¹
- MRT (mean residence time) ([2]; Lung, IP): 38.38 h
- Tmax (time to peak concentration) ([2]; Lung, IP): 0.17 h
- Vz/F (volume of distribution) ([2]; Lung, IP): 13.044 L/kg
- t1/2 (half-life) ([2]; Lung, IP): 29.93 h
- AUC (area under the concentration-time curve to infinity) ([2]; Lung, IV): 2768 ng·h/mL
- AUCt (area under the concentration-time curve) ([2]; Lung, IV): 2273 ng·h/mL
- CL/F (clearance) ([2]; Lung, IV): 6.02 mL/min/kg
- Cmax (peak concentration) ([2]; Lung, IV): 329 ng/mL
- Ke (elimination rate constant) ([2]; Lung, IV): 0.041 h⁻¹
- MRT (mean residence time) ([2]; Lung, IV): 24.55 h
- Tmax (time to peak concentration) ([2]; Lung, IV): 0.17 h
- Vz/F (volume of distribution) ([2]; Lung, IV): 8.837 L/kg
- t1/2 (half-life) ([2]; Lung, IV): 16.95 h
- AUC (area under the concentration-time curve to infinity) ([2]; Pancreas, IP): 60205 ng·h/mL
- AUCt (area under the concentration-time curve) ([2]; Pancreas, IP): 54532 ng·h/mL
- CL/F (clearance) ([2]; Pancreas, IP): 0.283 mL/min/kg
- Cmax (peak concentration) ([2]; Pancreas, IP): 2883 ng/mL
- Ke (elimination rate constant) ([2]; Pancreas, IP): 0.051 h⁻¹
- MRT (mean residence time) ([2]; Pancreas, IP): 17.46 h
- Tmax (time to peak concentration) ([2]; Pancreas, IP): 3.00 h
- Vz/F (volume of distribution) ([2]; Pancreas, IP): 0.323 L/kg
- t1/2 (half-life) ([2]; Pancreas, IP): 13.49 h
- AUC (area under the concentration-time curve to infinity) ([2]; Pancreas, IV): 49289 ng·h/mL
- AUCt (area under the concentration-time curve) ([2]; Pancreas, IV): 45982 ng·h/mL
- CL/F (clearance) ([2]; Pancreas, IV): 0.333 mL/min/kg
- Cmax (peak concentration) ([2]; Pancreas, IV): 2348 ng/mL
- Ke (elimination rate constant) ([2]; Pancreas, IV): 0.059 h⁻¹
- MRT (mean residence time) ([2]; Pancreas, IV): 14.80 h
- Tmax (time to peak concentration) ([2]; Pancreas, IV): 8.00 h
- Vz/F (volume of distribution) ([2]; Pancreas, IV): 0.342 L/kg
- t1/2 (half-life) ([2]; Pancreas, IV): 11.70 h
- AUC (area under the concentration-time curve to infinity) ([2]; Plasma, IP): 1292 ng·h/mL
- AUCt (area under the concentration-time curve) ([2]; Plasma, IP): 1251 ng·h/mL
- CL/F (clearance) ([2]; Plasma, IP): 12.9 mL/min/kg
- Cmax (peak concentration) ([2]; Plasma, IP): 775 ng/mL
- Ke (elimination rate constant) ([2]; Plasma, IP): 0.082 h⁻¹
- MRT (mean residence time) ([2]; Plasma, IP): 6.54 h
- Tmax (time to peak concentration) ([2]; Plasma, IP): 0.17 h
- Vz/F (volume of distribution) ([2]; Plasma, IP): 9.49 L/kg
- t1/2 (half-life) ([2]; Plasma, IP): 8.50 h
- AUC (area under the concentration-time curve to infinity) ([2]; Plasma, IV): 1303 ng·h/mL
- AUCt (area under the concentration-time curve) ([2]; Plasma, IV): 1287 ng·h/mL
- CL/F (clearance) ([2]; Plasma, IV): 12.8 mL/min/kg
- Cmax (peak concentration) ([2]; Plasma, IV): 1072 ng/mL
- Ke (elimination rate constant) ([2]; Plasma, IV): 0.089 h⁻¹
- MRT (mean residence time) ([2]; Plasma, IV): 4.20 h
- Tmax (time to peak concentration) ([2]; Plasma, IV): 0.17 h
- Vz/F (volume of distribution) ([2]; Plasma, IV): 8.616 L/kg
- t1/2 (half-life) ([2]; Plasma, IV): 7.78 h
- AUC (area under the concentration-time curve to infinity) ([2]; Salivary gland, IP): 19233 ng·h/mL
- AUCt (area under the concentration-time curve) ([2]; Salivary gland, IP): 13009 ng·h/mL
- CL/F (clearance) ([2]; Salivary gland, IP): 0.867 mL/min/kg
- Cmax (peak concentration) ([2]; Salivary gland, IP): 556 ng/mL
- Ke (elimination rate constant) ([2]; Salivary gland, IP): 0.024 h⁻¹
- MRT (mean residence time) ([2]; Salivary gland, IP): 41.75 h
- Tmax (time to peak concentration) ([2]; Salivary gland, IP): 3.00 h
- Vz/F (volume of distribution) ([2]; Salivary gland, IP): 2.2 L/kg
- t1/2 (half-life) ([2]; Salivary gland, IP): 29.33 h
- AUC (area under the concentration-time curve to infinity) ([2]; Salivary gland, IV): 26182 ng·h/mL
- AUCt (area under the concentration-time curve) ([2]; Salivary gland, IV): 23604 ng·h/mL
- CL/F (clearance) ([2]; Salivary gland, IV): 0.633 mL/min/kg
- Cmax (peak concentration) ([2]; Salivary gland, IV): 1258 ng/mL
- Ke (elimination rate constant) ([2]; Salivary gland, IV): 0.048 h⁻¹
- MRT (mean residence time) ([2]; Salivary gland, IV): 19.56 h
- Tmax (time to peak concentration) ([2]; Salivary gland, IV): 1.00 h
- Vz/F (volume of distribution) ([2]; Salivary gland, IV): 0.797 L/kg
- t1/2 (half-life) ([2]; Salivary gland, IV): 14.46 h
- AUC (area under the concentration-time curve to infinity) ([2]; Spleen, IP): 6586 ng·h/mL
- AUCt (area under the concentration-time curve) ([2]; Spleen, IP): 5011 ng·h/mL
- CL/F (clearance) ([2]; Spleen, IP): 2.53 mL/min/kg
- Cmax (peak concentration) ([2]; Spleen, IP): 253 ng/mL
- Ke (elimination rate constant) ([2]; Spleen, IP): 0.031 h⁻¹
- MRT (mean residence time) ([2]; Spleen, IP): 31.38 h
- Tmax (time to peak concentration) ([2]; Spleen, IP): 0.17 h
- Vz/F (volume of distribution) ([2]; Spleen, IP): 4.868 L/kg
- t1/2 (half-life) ([2]; Spleen, IP): 22.22 h
- AUC (area under the concentration-time curve to infinity) ([2]; Spleen, IV): 6838 ng·h/mL
- AUCt (area under the concentration-time curve) ([2]; Spleen, IV): 4686 ng·h/mL
- CL/F (clearance) ([2]; Spleen, IV): 2.43 mL/min/kg
- Cmax (peak concentration) ([2]; Spleen, IV): 195 ng/mL
- Ke (elimination rate constant) ([2]; Spleen, IV): 0.027 h⁻¹
- MRT (mean residence time) ([2]; Spleen, IV): 38.00 h
- Tmax (time to peak concentration) ([2]; Spleen, IV): 8.00 h
- Vz/F (volume of distribution) ([2]; Spleen, IV): 5.353 L/kg
- t1/2 (half-life) ([2]; Spleen, IV): 25.37 h
